Where a name gives a salt, the structure may show the parent alone.
Tests used:
Rattus norvegicus = assay: Inhibition of 5% sucrose solution intake in Zucker fa/fa rat at 10 mg/kg, po on day 7 after 1 hr; format: functional
Procedure, shortened: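 Female Zucker fa/fa rats (10–12 weeks, 300–350 g) were trained on six consecutive days, without food or water during sessions. On day 7 they were randomized (n = 6/group) and dosed orally at 10 mg/kg in 0.5% CMC-Na/water (2 mL/kg). One hour later they had 5% sucrose for 4 h. Intake (g) and % inhibition vs control; mean ± SEM; one-way ANOVA with Dunnett's test.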

[1] = molecular target: Cannabinoid receptor 1 (Homo sapiens) (UniProt P21554); assay: Antagonist activity at human CB1 receptor expressed in CHO cells assessed as forskolin-induced cAMP accumulation per ug of protein at 10 uM in presence of WIN-55212-2; format: functional, cell-based
Chain of Cannabinoid receptor 1 (Homo sapiens) (P21554 whole entry): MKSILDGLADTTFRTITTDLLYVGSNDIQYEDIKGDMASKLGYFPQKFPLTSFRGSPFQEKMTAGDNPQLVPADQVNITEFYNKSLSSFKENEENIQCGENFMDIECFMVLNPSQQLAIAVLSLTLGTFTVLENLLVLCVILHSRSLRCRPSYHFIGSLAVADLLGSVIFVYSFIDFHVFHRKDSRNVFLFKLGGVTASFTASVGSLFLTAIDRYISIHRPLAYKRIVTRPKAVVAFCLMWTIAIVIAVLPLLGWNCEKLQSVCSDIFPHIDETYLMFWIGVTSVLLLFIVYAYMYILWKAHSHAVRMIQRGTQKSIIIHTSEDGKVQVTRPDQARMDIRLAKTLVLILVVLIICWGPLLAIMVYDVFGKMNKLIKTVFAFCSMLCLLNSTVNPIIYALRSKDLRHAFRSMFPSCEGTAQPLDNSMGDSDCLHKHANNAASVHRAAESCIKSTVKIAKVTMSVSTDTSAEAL
Procedure, shortened: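 CHO-K1 cells stably expressing human CB1 were kept in HAM's F12 with 10% heat-inactivated dialyzed FBS and 0.8 mg/mL G-418. Cells were seeded at 50,000/well, grown 16–18 h, then preincubated 30 min at 37 °C with 0.25% fatty-acid-free BSA, IBMX 0.1 mM and RO20-1724 0.1 mM. Drugs were added for 5 min, then forskolin (10, final) for 20 min. Cells were lysed in 0.1 N HCl/0.1% Triton for cAMP ELISA. Mean ± SD, duplicate, ≥3 experiments.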

CN/C(=N/S(=O)(=O)c1ccc(Cl)cc1)C1CN(c2ccccc2)C(c2ccc(Cl)cc2)=N1 (configuration not stated)
inhibition in vivo at 10 mg/kg (Rattus norvegicus): 14.4% | Activity [1]: 1.22 pmol

CN/C(=N/S(=O)(=O)c1ccc(Cl)cc1)c1nc(-c2ccccc2)c(-c2ccc(Cl)cc2)o1
inhibition in vivo at 10 mg/kg (Rattus norvegicus): 4.3% | Activity [1]: 0.6 pmol

CN/C(=N/S(=O)(=O)c1ccc(Cl)cc1)c1cn(-c2ccc(Cl)cc2)c(-c2ccccc2)n1
inhibition in vivo at 10 mg/kg (Rattus norvegicus): 6.7% | Activity [1]: 0.55 pmol

Cc1c(C(=O)NN2CCCCC2)nn(-c2ccc(Cl)cc2Cl)c1-c1ccc(Cl)cc1 [RIMONABANT HYDROCHLORIDE]
inhibition in vivo at 10 mg/kg (Rattus norvegicus): 36.1%

CN/C(=N/S(=O)(=O)c1ccc(Cl)cc1)C1CN(c2ccc(Cl)cc2)C(c2ccccc2)=N1 (configuration not stated)
inhibition in vivo at 10 mg/kg (Rattus norvegicus): 2.2% | Activity [1]: 0.94 pmol

CN/C(=N\S(=O)(=O)c1ccc(Cl)cc1)N1C[C@H](c2ccccc2)C(c2ccc(Cl)cc2)=N1 [IBIPINABANT]
inhibition in vivo at 10 mg/kg (Rattus norvegicus): 37.6%

CN/C(=N/S(=O)(=O)c1ccc(Cl)cc1)c1nc(-c2ccc(Cl)cc2)c(-c2ccccc2)o1
inhibition in vivo at 10 mg/kg (Rattus norvegicus): 0.6% | Activity [1]: 1.3 pmol

Reference: ChEMBL document CHEMBL1143217, “Bioisosteric replacement of dihydropyrazole of 4S-(-)-3-(4-chlorophenyl)-N-methyl-N'-[(4-chlorophenyl)-sulfonyl]-4-phenyl-4,5-dihydro-1H-pyrazole-1-caboxamidine (SLV-319) a potent CB1 receptor antagonist by imidazole and oxazole” (2008)
